This is a sample that favours compounds with a hit; in the whole collection about 2.3% have one here.
Ins promoter up: insulin promoter activators in MIN6 cells, imaging, high-content screening, mouse beta cells. MIN6 insulin promoter-GFP reporter; hits give high values. z-score at 5 µM. hit rate 0.3% among 190,000. AID 1625, 2009;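 active = z-score above 3 at 5 µM with at least 500 cells counted in the well; inconclusive = wells under 500 cells, flagged as cytotoxic or low count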
Autophagy mod: autophagy modulators in MEF cells, primary screen, imaging, high-content, MEF GFP-LC3 | MEF GFP-LC3 puncta imaging; test concentration mostly 10 µM | calls only at 10 µM (by protocol) | hit rate 0.98% among 190,000 | AID 463193, 2010;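 active = percentage of spot-positive cells more than 3 SD above its plate mean, without a fluorescence outlier flag or 80% toxicity; inconclusive = no clear call, values can overlap the other calls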;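 also: spot-positive cell cutoff set from DMSO-treated cells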
MT stabilize HCS: microtubule stabilizers in HeLa cells, primary screen, imaging, high-content imaging | AID 2205, 2009 | % tubulin-high responders, % at 10 µM | hit rate 0.83% among 200,000 | HeLa tubulin immunostaining HCS, 24 h; share of cells brighter than vehicle mean+2SD;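 active = plate Z-score above 3 for both tubulin-high and condensed-nucleus cell shares, with cell loss under 80%, at 10 µM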;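 also: anti alpha tubulin signal scored within the nucleus-defined area of each cell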
b-catenin transl: modulators of beta-catenin nuclear translocation, primary screen, imaging, HeLa cells, immunofluorescence, high-content; nuclear translocation activity, % at 5 µM; hit rate 0.3% among 190,000; AID 1665, 2009;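 active = nuclear translocation activity above 50% at 5 µM, with a well cell count of 50 or more; inconclusive = wells under 50 cells across six images, flagged as toxic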;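 also: per-cell ratio of nuclear to cytoplasmic median beta-catenin stain intensity; plate controls were DMSO negative control for no effect and GSK-3 inhibitor IX positive control for full effect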
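test system = HeLa cells, endogenous beta-catenin | dosing = single 5 µM dose plus 0.02–20 µM confirmation series | times = compound treatment 24 h, 37°C, 5% CO2 | technique = beta-catenin immunofluorescence imaging with DAPI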
Dynein cargo inh: inhibitors of GR-EGFP nuclear translocation, primary screen, dynein cargo transport inhibitor project, imaging, high-content, 3617.4 mouse cells. test concentration mostly 20 µM; stimulated with dexamethasone, 1 µM; hits give low values. z-score, hits read low. hit rate 0.47% among 220,000;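 active = plate z-score of nuclear minus cytoplasmic receptor signal below a set negative limit, without overly bright fluorescence or cell loss, cut at about -3.5 in these data, passing the limit was not always enough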;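 also: z-score of nuclear minus cytoplasmic ring GR-EGFP intensity difference per well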
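Medium: Induction medium lacking tetracycline, stripped serum | Probe or stimulus: 1.0 µM final dexamethasone stimulus | Schedule: 48 h induction, then 1 h compound, then 30 min agonist, 37 °C | Signal: Automated 10x imaging of fixed Hoechst-stained cells | Evaluation: Per-cell GR-EGFP intensity, nucleus versus surrounding cytoplasmic ring, well-averaged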
Dynein confirm: dynein cargo transport inhibitors, GR-EGFP translocation, confirmation, imaging, high-content imaging, GR-EGFP cells | shares compounds with Dynein cargo inh | AID 463116, 2010 | hit rate 69% among 1,000 | calls only at 20 µM | 3617.4 GR-EGFP nuclear translocation imaging, dexamethasone-induced;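 active = inhibition of receptor movement into the nucleus at or above a set limit in both runs, with normal cell brightness and cell count; inconclusive = limit reached in only one run, brightness and count normal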;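 also: dexamethasone at 1 µM final in well for 30 min; nuclear minus cytoplasmic GR-EGFP mean intensity difference in channel 2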
Starred values were filed as active, the others as inactive.

What do the screens show for `CCOC(=O)c1nc2sc(C)c(C)c2c(=O)[nH]1`?
Autophagy mod: inactive; MT stabilize HCS: 4.4; Dynein cargo inh: -0.327

Results for O=C(c1coc(=O)c(Br)c1)N1CCC(C(O)(c2ccccc2)c2ccccc2)CC1 ?
Ins promoter up: -0.53; b-catenin transl: 3.8; Dynein cargo inh: -4.54*; Dynein confirm: active

Results for O=C(COc1cccc2cccnc12)N/N=C/c1ccccc1O ?
Ins promoter up: 0.38; b-catenin transl: 1.6; Dynein cargo inh: 1.58

How did Cc1ncc(CCl)c2c1OC(C)(C)OC2 do in these assays?
Autophagy mod: inactive; MT stabilize HCS: 3.9; Dynein cargo inh: -4.41*; Dynein confirm: inactive

How did CCOc1ccc2nc(N3C(=O)CNC3=S)sc2c1 do in these assays?
b-catenin transl: -0.3; Dynein cargo inh: 1.07

How did COc1c(Cl)cc(Br)c(OC)c1C(=O)NC(=O)Nc1nc(C)cc(C)n1 do in these assays?
Ins promoter up: -0.5; b-catenin transl: 0.2; Dynein cargo inh: 0.105

What do the screens show for `Cc1cc(NC(=O)c2coc(=O)c(Br)c2)ccc1C(C)C`?
b-catenin transl: -0.8; Dynein cargo inh: -5.41*; Dynein confirm: active

What do the screens show for `O=S(=O)(CCSc1ccccn1)c1nc2ccccc2s1`?
Ins promoter up: 1.18; Autophagy mod: active; MT stabilize HCS: 5.1; Dynein cargo inh: -4.02*; Dynein confirm: active

How did CS(=O)(=O)c1nc(-c2ccc(F)cc2)cc(C(F)(F)F)n1 do in these assays?
Ins promoter up: 0.4; Autophagy mod: inactive; MT stabilize HCS: 2.4; b-catenin transl: -0.5; Dynein cargo inh: -3.86; Dynein confirm: inactive

How did CN(C)/C=N/c1ncc(-c2ncc(C(F)(F)F)cc2Cl)cn1 do in these assays?
Ins promoter up: -0.29; Autophagy mod: inactive; MT stabilize HCS: 4.5; b-catenin transl: -0.3; Dynein cargo inh: 1.55

What do the screens show for `CCOc1ccc(N2CC(O)=C(c3ccccc3)C2=N)cc1`?
Ins promoter up: 0.65; Autophagy mod: inactive; MT stabilize HCS: 4.1; b-catenin transl: -2.1; Dynein cargo inh: -0.544

Results for O=C(CCC(=O)Nc1ccc(Cl)cc1Cl)N/N=C/c1ccc([N+](=O)[O-])o1 ?
Ins promoter up: -0.95; Autophagy mod: inactive; MT stabilize HCS: 3.3; b-catenin transl: -4.3; Dynein cargo inh: -5.2*; Dynein confirm: active

How did COC(=O)c1cc(=O)n(Cc2ccco2)c(=Nc2ccc(F)c(Cl)c2)s1 do in these assays?
Ins promoter up: -0.19; Autophagy mod: inactive; MT stabilize HCS: 17.6; Dynein cargo inh: -3.88*; Dynein confirm: active

How did Cc1ccc(S(=O)(=O)Oc2ccccc2/C=N/N=C(N)N)cc1 do in these assays?
Ins promoter up: -1.32; Autophagy mod: inactive; MT stabilize HCS: 1.8; b-catenin transl: -0.2; Dynein cargo inh: -0.143

How did COc1ccc(/C=C/C(=O)NC(=S)NCc2ccccc2)cc1OC do in these assays?
Ins promoter up: -0.44; b-catenin transl: -1.7; Dynein cargo inh: -0.553

Results for COC(=O)c1cc(NC(=O)c2cccc(Cl)c2)c(=O)oc1/C=C/Nc1cc(C)cc(C)c1 ?
Ins promoter up: 14.9*; Autophagy mod: active; MT stabilize HCS: 5.1; b-catenin transl: -0.5; Dynein cargo inh: -7.47; Dynein confirm: active

How did CSC1=NCCN1C(=O)c1c(-c2c(F)cccc2Cl)noc1C do in these assays?
Ins promoter up: -0.2; b-catenin transl: -0.2; Dynein cargo inh: 0.41

What do the screens show for `CCOC(=O)/C=C/C(=O)N1CCN(C(=O)/C=C/C(=O)OCC)CC1`?
Ins promoter up: -0.32; b-catenin transl: -0.8; Dynein cargo inh: -0.614

What do the screens show for `Cc1cc(Cl)n2c(nc3ccccc32)c1C#N`?
Ins promoter up: inconclusive; Autophagy mod: inactive; MT stabilize HCS: 7.7; b-catenin transl: 106.5*; Dynein cargo inh: -5.22*; Dynein confirm: active

Source: PubChem (several laboratories)
